Results from ChEMBL document CHEMBL4689842, “EUbOPEN Chemogenomics Library wave 1” (2021).

Assays:
Format in all cases: toxicity, cell-based
HEK-293T = experiment: Incucyte cell viability with HEK293T; settings: human, 10 µM, compound concentration 10 uM; note: filed as whole numbers so only -1 and 0 and 1 occur
U2OS [1] = experiment: Multiplex assay against U2OS; settings: human
How it was run: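 Live cells were stained at seeding with Hoechst33342, BioTracker Green Microtubule Cytoskeleton Dye, MitoTracker Red and Annexin V Alexa Fluor 680. Following compound addition, they were imaged on a CQ1 microscope at 37°C and 5% CO2 and gated by CellPathfinder machine learning into Hoechst high-intensity objects or normal cells, with normal cells split into healthy, pyknosed or fragmented nuclei and pyknosed cells into mitotic or apoptotic. Tubulin, mitochondrial-mass and membrane-permeability phenotypes are per cents of healthy-nucleus cells.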

Fibroblast = experiment: Incucyte cell viability with human fibroblast; settings: 10 µM, compound concentration 10 uM; note: filed as whole numbers so only -1 and 0 and 1 occur
U2OS [2] = experiment: Incucyte cell viability with U2OS; settings: human, 10 µM, compound concentration 10 uM; note: filed as whole numbers so only -1 and 0 and 1 occur
[3] = 6 h, replicate number 1, timepoint 6 hours
[4] = 12 h, replicate number 1, timepoint 12 hours
[5] = 18 h, replicate number 1, timepoint 18 hours
[6] = 24 h, replicate number 1, timepoint 24 hours
[7] = 12 h, 1 µM, compound concentration 1 uM, replicate 1
[8] = 12 h, 1 µM, compound concentration 1 uM, replicate 2
[9] = 12 h, 10 µM, compound concentration 10 uM, replicate 1
[10] = 12 h, 10 µM, compound concentration 10 uM, replicate 2
[11] = 24 h, 1 µM, compound concentration 1 uM, replicate 1
[12] = 24 h, 1 µM, compound concentration 1 uM, replicate 2
[13] = 24 h, 10 µM, compound concentration 10 uM, replicate 1
[14] = 24 h, 10 µM, compound concentration 10 uM, replicate 2
[15] = 48 h, 1 µM, compound concentration 1 uM, replicate 1
[16] = 48 h, 1 µM, compound concentration 1 uM, replicate 2
[17] = 48 h, 10 µM, compound concentration 10 uM, replicate 1
[18] = 48 h, 10 µM, compound concentration 10 uM, replicate 2

Compound: CCCCCNC(=N)N/N=C/c1c[nH]c2ccc(OC)cc12.O=C(O)/C=C\C(=O)O [TEGASEROD MALEATE]
- Growth Rate (HEK-293T; 0 h, replicate number 2, timepoint 0 hours): 1
- Growth Rate (HEK-293T; [3]): 0
- Growth Rate (HEK-293T; [4]): 0
- Growth Rate (HEK-293T; [5]): 0
- Growth Rate (HEK-293T; [6]): 0
- Population Apoptotic (%) (U2OS [1]; [7]): 66%
- Population Fragmented Nuclei (%) (U2OS [1]; [7]): 12%
- Population Healthy Nuclei (%) (U2OS [1]; [7]): 75%
- Population Hoechst High Intensity Objects (%) (U2OS [1]; [7]): 8%
- Population Membrane Permeable-Phenotype (%) (U2OS [1]; [7]): 4%
- Population Mitochondria Different-Phenotype (%) (U2OS [1]; [7]): 16%
- Population Mitotic Cells (%) (U2OS [1]; [7]): 33%
- Population Normal (%) (U2OS [1]; [7]): 91%
- Population Pyknosed Nuclei (%) (U2OS [1]; [7]): 11%
- Population Tubulin-Different-Phenotype (%) (U2OS [1]; [7]): 10%
- Total Cell Count (U2OS [1]; [7]): 73
- Population Apoptotic (%) (U2OS [1]; [8]): 20%
- Population Healthy Nuclei (%) (U2OS [1]; [8]): 79%
- Population Hoechst High Intensity Objects (%) (U2OS [1]; [8]): 3%
- Population Mitochondria Different-Phenotype (%) (U2OS [1]; [8]): 22%
- Population Mitotic Cells (%) (U2OS [1]; [8]): 80%
- Population Normal (%) (U2OS [1]; [8]): 96%
- Population Pyknosed Nuclei (%) (U2OS [1]; [8]): 8%
- Population Tubulin-Different-Phenotype (%) (U2OS [1]; [8]): 14%
- Total Cell Count (U2OS [1]; [8]): 74
- Population Apoptotic (%) (U2OS [1]; [9]): 92%
- Population Fragmented Nuclei (%) (U2OS [1]; [9]): 36%
- Population Healthy Nuclei (%) (U2OS [1]; [9]): 0%
- Population Hoechst High Intensity Objects (%) (U2OS [1]; [9]): 12%
- Population Membrane Permeable-Phenotype (%) (U2OS [1]; [9]): 100%
- Population Mitochondria Different-Phenotype (%) (U2OS [1]; [9]): 100%
- Population Mitotic Cells (%) (U2OS [1]; [9]): 7%
- Population Normal (%) (U2OS [1]; [9]): 87%
- Population Pyknosed Nuclei (%) (U2OS [1]; [9]): 62%
- Population Tubulin-Different-Phenotype (%) (U2OS [1]; [9]): 100%
- Total Cell Count (U2OS [1]; [9]): 167
- Population Apoptotic (%) (U2OS [1]; [10]): 100%
- Population Fragmented Nuclei (%) (U2OS [1]; [10]): 22%
- Population Healthy Nuclei (%) (U2OS [1]; [10]): 3%
- Population Hoechst High Intensity Objects (%) (U2OS [1]; [10]): 35%
- Population Mitotic Cells (%) (U2OS [1]; [10]): 0%
- Population Normal (%) (U2OS [1]; [10]): 64%
- Population Pyknosed Nuclei (%) (U2OS [1]; [10]): 73%
- Total Cell Count (U2OS [1]; [10]): 64
- Population Apoptotic (%) (U2OS [1]; [11]): 47%
- Population Fragmented Nuclei (%) (U2OS [1]; [11]): 9%
- Population Healthy Nuclei (%) (U2OS [1]; [11]): 78%
- Population Hoechst High Intensity Objects (%) (U2OS [1]; [11]): 4%
- Population Membrane Permeable-Phenotype (%) (U2OS [1]; [11]): 6%
- Population Mitochondria Different-Phenotype (%) (U2OS [1]; [11]): 13%
- Population Mitotic Cells (%) (U2OS [1]; [11]): 52%
- Population Normal (%) (U2OS [1]; [11]): 95%
- Population Pyknosed Nuclei (%) (U2OS [1]; [11]): 12%
- Population Tubulin-Different-Phenotype (%) (U2OS [1]; [11]): 13%
- Total Cell Count (U2OS [1]; [11]): 88
- Population Apoptotic (%) (U2OS [1]; [12]): 87%
- Population Fragmented Nuclei (%) (U2OS [1]; [12]): 10%
- Population Healthy Nuclei (%) (U2OS [1]; [12]): 77%
- Population Hoechst High Intensity Objects (%) (U2OS [1]; [12]): 5%
- Population Membrane Permeable-Phenotype (%) (U2OS [1]; [12]): 5%
- Population Mitochondria Different-Phenotype (%) (U2OS [1]; [12]): 21%
- Population Mitotic Cells (%) (U2OS [1]; [12]): 12%
- Population Normal (%) (U2OS [1]; [12]): 94%
- Population Tubulin-Different-Phenotype (%) (U2OS [1]; [12]): 7%
- Total Cell Count (U2OS [1]; [12]): 89
- Population Apoptotic (%) (U2OS [1]; [13]): 85%
- Population Fragmented Nuclei (%) (U2OS [1]; [13]): 42%
- Population Healthy Nuclei (%) (U2OS [1]; [13]): 1%
- Population Hoechst High Intensity Objects (%) (U2OS [1]; [13]): 16%
- Population Membrane Permeable-Phenotype (%) (U2OS [1]; [13]): 100%
- Population Mitochondria Different-Phenotype (%) (U2OS [1]; [13]): 100%
- Population Mitotic Cells (%) (U2OS [1]; [13]): 14%
- Population Normal (%) (U2OS [1]; [13]): 83%
- Population Pyknosed Nuclei (%) (U2OS [1]; [13]): 56%
- Population Tubulin-Different-Phenotype (%) (U2OS [1]; [13]): 100%
- Total Cell Count (U2OS [1]; [13]): 180
- Population Apoptotic (%) (U2OS [1]; [14]): 100%
- Population Fragmented Nuclei (%) (U2OS [1]; [14]): 44%
- Population Healthy Nuclei (%) (U2OS [1]; [14]): 26%
- Population Hoechst High Intensity Objects (%) (U2OS [1]; [14]): 39%
- Population Mitotic Cells (%) (U2OS [1]; [14]): 0%
- Population Normal (%) (U2OS [1]; [14]): 60%
- Population Pyknosed Nuclei (%) (U2OS [1]; [14]): 28%
- Total Cell Count (U2OS [1]; [14]): 70
- Population Apoptotic (%) (U2OS [1]; [15]): 44%
- Population Fragmented Nuclei (%) (U2OS [1]; [15]): 7%
- Population Healthy Nuclei (%) (U2OS [1]; [15]): 85%
- Population Hoechst High Intensity Objects (%) (U2OS [1]; [15]): 3%
- Population Membrane Permeable-Phenotype (%) (U2OS [1]; [15]): 2%
- Population Mitochondria Different-Phenotype (%) (U2OS [1]; [15]): 11%
- Population Mitotic Cells (%) (U2OS [1]; [15]): 55%
- Population Normal (%) (U2OS [1]; [15]): 96%
- Population Pyknosed Nuclei (%) (U2OS [1]; [15]): 7%
- Population Tubulin-Different-Phenotype (%) (U2OS [1]; [15]): 7%
- Total Cell Count (U2OS [1]; [15]): 112
- Population Apoptotic (%) (U2OS [1]; [16]): 35%
- Population Fragmented Nuclei (%) (U2OS [1]; [16]): 10%
- Population Healthy Nuclei (%) (U2OS [1]; [16]): 75%
- Population Hoechst High Intensity Objects (%) (U2OS [1]; [16]): 1%
- Population Membrane Permeable-Phenotype (%) (U2OS [1]; [16]): 6%
- Population Mitochondria Different-Phenotype (%) (U2OS [1]; [16]): 17%
- Population Mitotic Cells (%) (U2OS [1]; [16]): 64%
- Population Normal (%) (U2OS [1]; [16]): 98%
- Population Pyknosed Nuclei (%) (U2OS [1]; [16]): 13%
- Population Tubulin-Different-Phenotype (%) (U2OS [1]; [16]): 10%
- Total Cell Count (U2OS [1]; [16]): 110
- Population Apoptotic (%) (U2OS [1]; [17]): 91%
- Population Fragmented Nuclei (%) (U2OS [1]; [17]): 50%
- Population Healthy Nuclei (%) (U2OS [1]; [17]): 1%
- Population Hoechst High Intensity Objects (%) (U2OS [1]; [17]): 14%
- Population Membrane Permeable-Phenotype (%) (U2OS [1]; [17]): 100%
- Population Mitochondria Different-Phenotype (%) (U2OS [1]; [17]): 100%
- Population Mitotic Cells (%) (U2OS [1]; [17]): 8%
- Population Normal (%) (U2OS [1]; [17]): 85%
- Population Pyknosed Nuclei (%) (U2OS [1]; [17]): 48%
- Population Tubulin-Different-Phenotype (%) (U2OS [1]; [17]): 100%
- Total Cell Count (U2OS [1]; [17]): 260
- Population Apoptotic (%) (U2OS [1]; [18]): 100%
- Population Fragmented Nuclei (%) (U2OS [1]; [18]): 64%
- Population Healthy Nuclei (%) (U2OS [1]; [18]): 24%
- Population Hoechst High Intensity Objects (%) (U2OS [1]; [18]): 39%
- Population Membrane Permeable-Phenotype (%) (U2OS [1]; [18]): 90%
- Population Mitochondria Different-Phenotype (%) (U2OS [1]; [18]): 90%
- Population Mitotic Cells (%) (U2OS [1]; [18]): 0%
- Population Normal (%) (U2OS [1]; [18]): 60%
- Population Pyknosed Nuclei (%) (U2OS [1]; [18]): 11%
- Population Tubulin-Different-Phenotype (%) (U2OS [1]; [18]): 90%
- Total Cell Count (U2OS [1]; [18]): 103
- Growth Rate (Fibroblast; [3]): 0
- Growth Rate (Fibroblast; [4]): 0
- Growth Rate (Fibroblast; [5]): 0
- Growth Rate (Fibroblast; [6]): 0
- Growth Rate (U2OS [2]; [3]): 0
- Growth Rate (U2OS [2]; [4]): 0
- Growth Rate (U2OS [2]; [5]): 0
- Growth Rate (U2OS [2]; [6]): 0
